Columns and labels:
HepG2 [1] = test: Antiproliferative activity against human HepG2 cells after 24 hrs by MTT assay; assay type: functional, cell-based; conditions: HepG2, 24 h
A549 [2] = test: Antiproliferative activity against human A549 cells after 24 hrs by MTT assay; assay type: functional, cell-based; conditions: A549, 24 h
K562 [3] = test: Antiproliferative activity against human K562 cells after 24 hrs by MTT assay; assay type: functional, cell-based; conditions: K562, 24 h
[4] = Antiproliferative activity against […] cells after 24 hrs by MTT assay; assay type: functional, cell-based; conditions: LL/2, 24 h
A2780 = test: Antiproliferative activity against human A2780 cells after 24 hrs by MTT assay; assay type: functional, cell-based; conditions: A2780, 24 h
[5] = Antiproliferative activity against human SPCA1 cells after 24 hrs by MTT assay; assay type: functional, cell-based; conditions: SPCA1, 24 h
A549 [6] = test: Antiproliferative activity against human A549 cells by MTT assay; assay type: functional, cell-based
Procedure, shortened: (§1)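 Cells from the Institute of Cell Biology, CAS (Shanghai), grown in RPMI-1640 with 10% FBS and 100 U/mL penicillin-streptomycin at 37 °C under 5% CO2. Cells were exposed to compounds for 48 h, and viability was read by MTT (or MTS). IC50, the concentration giving 50% inhibition, was calculated by the Logit method. Data are representative of 3 independent experiments.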

K562 [7] = test: Antiproliferative activity against human K562 cells by MTT assay; assay type: functional, cell-based; procedure, shortened: as §1
[8] = Antiproliferative activity against human SPCA1 cells by MTT assay; assay type: functional, cell-based
[9] = Partition coefficient, log P of the compound; assay type: physicochemical; conditions: octanol/water
K562 [10] = test: Antiproliferative activity against human K562 cells after 48 hrs by MTT assay; assay type: functional, cell-based; conditions: K562, 48 h; procedure, shortened: as §1
HepG2 [11] = test: Antiproliferative activity against human HepG2 cells after 48 hrs by MTT assay; assay type: functional, cell-based; conditions: HepG2, 48 h; procedure, shortened: as §1
[12] = Selectivity index, ratio of IC50 for HUVEC to IC50 for human K562 cells; assay type: toxicity; conditions: HUVEC versus K562 cells, read-out: Ratio IC50
Procedure, shortened: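 K562 tumor cells and HUVEC grown in RPMI-1640 with 10% FBS and penicillin-streptomycin at 37 °C under 5% CO2. Viability was read by MTT or MTS assay, with tumor cells exposed to compounds for 48 h. IC50 values came from the Logit method across 3 independent experiments. The index is HUVEC IC50 divided by K562 IC50.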

HepG2 [13] = test: Antiproliferative activity against human HepG2 cells after 72 hrs by MTT assay; assay type: functional, cell-based; conditions: HepG2, 72 h
HCT-116 = test: Antiproliferative activity against human HCT116 cells after 72 hrs by MTT assay; assay type: functional, cell-based; conditions: HCT-116, 72 h
[14] = Antiproliferative activity against mouse C26 cells; assay type: functional, cell-based
HeLa = test: Antiproliferative activity against human HeLa cells; assay type: functional, cell-based

| IC50 (HepG2 [1]) | IC50 (A549 [2]) | IC50 (K562 [3]) | IC50 (A2780) | IC50 (A549 [6]) | IC50 (K562 [7]) | logP [9] | IC50 (K562 [10]) | IC50 (HepG2 [11]) | IC50 (HepG2 [13]) | IC50 (HCT-116) | IC50 (HeLa) | SMILES | IC50 [4] | IC50 [5] | IC50 [8] | selectivity ratio [12] | IC50 [14] |
| --- | --- | --- | --- | --- | --- | --- | --- | --- | --- | --- | --- | --- | --- | --- | --- | --- | --- |
| 20.2 µM | 34.1 µM | 11.6 µM | 17.8 µM | 49 µM | 19.7 µM | 4.51 |  |  |  |  |  | C=CCc1ccc(O)c(-c2cc(C=O)c(O)c(CC=C)c2)c1 | 31.3 µM | 37.3 µM | 22.8 µM |  |  |
| 32.9 µM | 34.1 µM | 22.1 µM |  | 29.7 µM | 28.4 µM | 5 | 23.9 µM | 34.3 µM | 33.9 µM | 19.1 µM | 62 µM | C=CCc1ccc(O)c(-c2ccc(O)c(CC=C)c2)c1 [HONOKIOL] | 65.3 µM | 37.3 µM | 41.3 µM | 2.2 | 65.1 µM |
